Calls of active or inactive are those of the source. No cut-off for these calls is given here.
How the values were obtained:
[1] = tested on: MDA-MB-231; assay: Antiproliferative activity in human MDA-MB-231 cells assessed as inhibition of cell viability at 1.5 to 3 uM pretreated with 20 uM apoptosis inhibitor, Z-VAD-FMK followed by addition of compound and measured after 48 hrs by MTT assay; type: functional, cell-based; settings: dose 1.5-3 µM
How it was run: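 MDA-MB-231 cells pretreated 1 h with necrostatin-1 (10 µM) or Z-VAD-FMK (20 µM), then exposed to compound at 1.5, 2 and 3 µM for another 48 h. Inhibition rates by MTT; inhibitors alone also tested 48 h for viability. Mean ± SD, n = 3.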

[2] = tested on: MDA-MB-231; assay: Induction of mitochondrial membrane potential depolarization in human MDA-MB-231 cells assessed as proportion of cells with depolarized MMP at 2 uM incubated for 18 hrs by JC-1 staining based flow cytometry (reference value: 0.72%); type: functional
[3] = Induction of intracellular reactive oxygen species generation in human MDA-MB-231 cells assessed as proportion of FL1-H negative cells at 1 uM measured after 24 hrs by DCFH-DA staining based flow cytometry analysis (reference value: 52.2%); type: functional, MDA-MB-23
[4] = tested on: MDA-MB-231; assay: Induction of apoptosis in human MDA-MB-231 cells assessed as increase in cleaved caspase-9 protein expression incubated for 8 hrs by Western blot analysis; type: functional, cell-based; settings: dose 1.5-6 µM
How it was run: (§1)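 MDA-MB-231 cells (8×10^5 per 60 mm dish) attached 24 h, then exposed 8 h to 1.5, 3 or 6 µM, DMSO as control. Lysates quantified by BCA; 30 µg protein run on 4–20% SDS-PAGE, transferred to PVDF, probed for Bcl-2, Bax, Bad, cleaved caspase-9, cleaved caspase-3 and PARP, with ECL detection. Densitometric relative levels; three experiments.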

[5] = tested on: MDA-MB-231; assay: Induction of mitochondrial membrane potential depolarization in human MDA-MB-231 cells assessed as proportion of cells with depolarized MMP at 1 uM incubated for 18 hrs by JC-1 staining based flow cytometry (reference value: 0.72%); type: functional
[6] = tested on: MCF7; assay: Anticancer activity against human MCF7 cells assessed as inhibition of cell proliferation measured after 48 hrs by MTT assay; type: functional, cell-based; settings: MCF7, 48 h
How it was run: (§2)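 Cells seeded at ~5,000/well, grown 24 h to partial monolayer, then exposed 48 h at 37°C, 5% CO2 to 0.5, 1, 2, 4, 10 and 20 µM (DMSO ≤0.1%). MTT final 0.5 mg/ml for 4 h, formazan dissolved in DMSO, A570. Survival expressed as % of untreated control; IC50 from dose-response curves; three independent experiments. MDA-MB-231, MCF-7, HepG2 in DMEM; A549 and LO-2 in RPMI-1640; 10% FBS.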

[7] = tested on: MDA-MB-231; assay: Induction of apoptosis in human MDA-MB-231 cells assessed as increase in cleaved PARP protein expression incubated for 8 hrs by Western blot analysis; type: functional, cell-based; settings: dose 1.5-6 µM; how it was run: as §1
[8] = tested on: MDA-MB-231; assay: Induction of apoptosis in human MDA-MB-231 cells assessed as viable cells at 1 uM after 24 hrs by Annexin V/propidium iodide based flow cytometric analysis (reference value: 99%); type: functional; settings: read-out: Activity
How it was run: (§3)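 MDA-MB-231 cells (2×10^5/well) attached 24 h, then treated 24 h with 1, 1.5, 2 or 3 µM, DMSO as control. Cells harvested, PBS-washed, resuspended in binding buffer, stained with Annexin V and PI for 30 min at 37°C in the dark, and analysed by flow cytometry for quadrant percentages; three experiments.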

[9] = tested on: A549; assay: Anticancer activity against human A549 cells assessed as inhibition of cell proliferation measured after 48 hrs by MTT assay; type: functional, cell-based; settings: A549, 48 h
How it was run: as §2, with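 “experiments.” for “experiments. MDA-MB-231, MCF-7, HepG2 in DMEM; A549 and LO-2 in RPMI-1640; 10% FBS.”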

[10] = tested on: MDA-MB-231; assay: Induction of cell cycle arrest in human MDA-MB-231 cells assessed as accumulation at G2/M phase at 1.5 uM measured after 24 hrs by propidium iodide staining based flow cytometric method (reference value: 18.55%); type: functional
[11] = tested on: MDA-MB-231; assay: Induction of cell cycle arrest in human MDA-MB-231 cells assessed as accumulation at G2/M phase at 1 uM measured after 24 hrs by propidium iodide staining based flow cytometric method (reference value: 18.55%); type: functional
[12] = tested on: MDA-MB-231; assay: Induction of reactive oxygen species production in human MDA-MB-231 cells at 2 uM preincubated with ROS scavenger, NAC for 2 hrs followed by incubation with compound for 24 hrs by DCFH-DA staining based flow cytometry analysis relative to control; type: functional
How it was run: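 MDA-MB-231 seeded at 2×10^5 cells/well, grown 24 h, pretreated with NAC (2.5 mM) for 2 h, then given 2 µM compound for 24 h. Cells loaded with DCFH-DA 30 min at 37°C in the dark, washed in PBS, resuspended in serum-free medium and read by flow cytometry; three independent experiments.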

[13] = tested on: MDA-MB-231; assay: Induction of apoptosis in human MDA-MB-231 cells assessed as necrotic cells at 2 uM after 24 hrs by Annexin V/propidium iodide based flow cytometric analysis (reference value: 0.019%); type: functional; how it was run: as §3
[14] = tested on: MDA-MB-231; assay: Induction of apoptosis in human MDA-MB-231 cells assessed as up-regulation of Bad expression at 1.5 to 6 uM measured after 8 hrs by Western blot analysis; type: functional, cell-based; settings: dose 1.5-6 µM; how it was run: as §1
[15] = tested on: MDA-MB-231; assay: Induction of apoptosis in human MDA-MB-231 cells assessed as early apoptotic cells at 1.5 uM after 24 hrs by Annexin V/propidium iodide based flow cytometric analysis (reference value: 0.94%); type: functional; how it was run: as §3
[16] = Induction of intracellular reactive oxygen species generation in human MDA-MB-231 cells assessed as proportion of FL1-H positive cells at 2 uM measured after 24 hrs by DCFH-DA staining based flow cytometry analysis (reference value: 47.8%); type: functional, MDA-MB-23
[17] = Induction of intracellular reactive oxygen species generation in human MDA-MB-231 cells assessed as proportion of FL1-H positive cells at 1.5 uM measured after 24 hrs by DCFH-DA staining based flow cytometry analysis (reference value: 47.8%); type: functional, MDA-MB-23
[18] = tested on: MDA-MB-231; assay: Induction of intracellular reactive oxygen species generation in human MDA-MB-231 cells at 2 uM measured after 24 hrs by DCFH-DA staining based flow cytometry analysis relative to control; type: functional
How it was run: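 MDA-MB-231 cells at 2×10^5 cells/well, grown 24 h, exposed 24 h to compound (1, 1.5, 2 µM) or DMSO control. Cells then took up DCFH-DA for 30 min at 37°C in the dark, were PBS-washed, resuspended in serum-free medium and analysed by flow cytometry. Relative DCF level vs control; mean ± SD, n = 3.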

[19] = tested on: MDA-MB-231; assay: Induction of mitochondrial membrane potential depolarization in human MDA-MB-231 cells assessed as proportion of cells with hyperpolarized MMP at 2 uM incubated for 18 hrs by JC-1 staining based flow cytometry (reference value: 98.4%); type: functional

For `COc1cc2cc(N)c(=O)oc2cc1OCCCOc1no[n+]([O-])c1S(=O)(=O)c1ccccc1`, the Activity [1] was “inactive”, the Activity [2] was 31.5% and the Activity [3] was 35%. The Activity [4] was “Dose-dependent effect”, the Activity [5] was 5.4% and the IC50 [6] was 1.91 µM. The Activity [7] was “Dose-dependent effect”, the viability at 1 µM [8] was 87.9% and the IC50 [9] was 4.18 µM. The Activity [10] was 30.11%, the Activity [11] was 24.58% and the “fold change (FC)” value [12] was 1.09. The Activity [13] was 0.2%, the Activity [14] was “Active” and the Activity [15] was 10.8%. For the same compound, the Activity [16] was 88.8%, the Activity [17] was 82.7% and the “fold change (FC)” value [18] was 2.16. For the same compound, the Activity [19] was 67.8%.
